Laboratory results reported in PMC7157925 (Steroids, 2003).

Experiments:
HSV-2 = test: Virucidal assay; design: species or system herpes simplex virus type 2; details: HSV-2 suspension incubated with compound 1 h at 37 °C
How it was run: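 HSV-2 strain G suspension (4×10^5 PFU) mixed with an equal volume of maintenance medium (MEM, 1.5% bovine serum), with or without various concentrations of test compound, 1 h at 37 °C. Samples then diluted in cold maintenance medium, and residual infectivity titrated by plaque formation on Vero cells. Compound stock 10 mg/ml in DMSO, filter-sterilized. VC50 is the concentration inactivating virions by 50%.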

HSV-2 strain G = test: Antiviral assay, reduction of virus plaque formation in Vero cells; type: cell-based, herpes simplex virus type 2; details: at a concentration up to 50 μg/ml
[1] = system: endothelin-converting enzyme; details: ref [20]; cited from earlier work

Row | SMILES | VC50, concentration required to inactivate virus by 50%±S.D. (HSV-2) [µg/mL] | Activity against HSV-2 (HSV-2 strain G) | Activity in the endothelin-converting enzyme assay [1]
1 | CC(C)CCC[C@@H](C)[C@H]1CC[C@H]2[C@@H]3CC[C@H]4C[C@H](O)[C@@H](O)C[C@]4(C)[C@H]3CC[C@]12C [Compound 5, 2β,3α-Dihydroxy-5α-cholestane] | > 100 | not active | –
2 | C=CCCC[C@@H](C)[C@H]1CC[C@H]2[C@@H]3CC[C@H]4C[C@H](OS(=O)(=O)O)[C@@H](OS(=O)(=O)O)C[C@]4(C)[C@H]3CC[C@]12C [Compound 19, Halistanol disulfate B] | – | – | active
